In BindingDB's records for doi:10.1021/jm00399a033 (Schering-Plough, 1988):

Target: T1, Angiotensin-converting enzyme (Oryctolagus cuniculus, UniProt P12822)
T1 sequence (P12822 whole entry): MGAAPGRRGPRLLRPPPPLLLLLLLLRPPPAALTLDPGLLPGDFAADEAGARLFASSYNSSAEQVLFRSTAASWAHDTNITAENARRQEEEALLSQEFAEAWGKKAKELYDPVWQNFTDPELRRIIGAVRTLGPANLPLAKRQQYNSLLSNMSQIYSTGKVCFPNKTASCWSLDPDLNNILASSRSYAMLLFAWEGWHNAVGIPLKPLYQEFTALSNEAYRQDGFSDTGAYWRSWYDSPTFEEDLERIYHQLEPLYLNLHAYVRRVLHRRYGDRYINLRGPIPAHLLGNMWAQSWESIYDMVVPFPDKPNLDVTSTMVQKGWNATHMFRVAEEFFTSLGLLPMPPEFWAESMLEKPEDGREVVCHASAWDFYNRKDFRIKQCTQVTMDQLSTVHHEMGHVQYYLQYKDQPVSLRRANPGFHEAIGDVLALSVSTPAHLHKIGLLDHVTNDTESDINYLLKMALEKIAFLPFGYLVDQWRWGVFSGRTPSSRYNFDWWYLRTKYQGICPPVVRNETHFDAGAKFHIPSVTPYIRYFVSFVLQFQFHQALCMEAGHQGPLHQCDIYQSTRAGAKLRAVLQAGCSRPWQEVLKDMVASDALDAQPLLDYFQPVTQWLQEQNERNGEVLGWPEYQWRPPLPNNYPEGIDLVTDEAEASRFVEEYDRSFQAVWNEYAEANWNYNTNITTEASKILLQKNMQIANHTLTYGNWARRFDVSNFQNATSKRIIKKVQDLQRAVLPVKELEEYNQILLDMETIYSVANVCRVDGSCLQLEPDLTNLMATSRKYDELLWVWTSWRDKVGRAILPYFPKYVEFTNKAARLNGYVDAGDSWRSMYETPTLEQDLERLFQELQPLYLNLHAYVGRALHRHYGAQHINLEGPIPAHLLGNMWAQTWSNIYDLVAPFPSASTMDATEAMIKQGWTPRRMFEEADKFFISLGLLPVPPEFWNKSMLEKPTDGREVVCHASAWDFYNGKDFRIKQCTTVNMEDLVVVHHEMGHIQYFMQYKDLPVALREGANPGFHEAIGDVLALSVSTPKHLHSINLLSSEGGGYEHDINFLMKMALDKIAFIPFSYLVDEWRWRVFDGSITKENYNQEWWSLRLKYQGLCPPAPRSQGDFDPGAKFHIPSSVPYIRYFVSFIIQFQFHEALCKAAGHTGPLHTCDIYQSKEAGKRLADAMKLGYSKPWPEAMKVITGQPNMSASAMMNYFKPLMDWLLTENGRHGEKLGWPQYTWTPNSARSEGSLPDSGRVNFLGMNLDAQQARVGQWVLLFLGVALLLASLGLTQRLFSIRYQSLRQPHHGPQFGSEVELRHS
Test: In vitro inhibition of Angiotensin I converting enzyme with relative to captopril(=1)
Procedure, shortened: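 Crude ACE from rabbit lung acetone powder extracted in 50 mM potassium phosphate pH 8.3, spun 40000g. Final assay: 100 mM phosphate pH 8.3, 300 mM NaCl, 5 mM hippuryl-His-Leu; enzyme added last, 30 min at 37 °C, stopped with HCl. Hippuric acid extracted into EtOAc, dried, redissolved in water, read by absorbance.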

IC50: 0.2 µM
Compound: O=C(O)[C@@H]1CCCN1C(=O)CCS
